Rad51 HR inh – blocks human Rad51 in homologous recombination; inhibition, % at 10 µM; AID 1385; 200,000 tested, 0.085% active; hRad51 DNA strand exchange, fluorescence dequenching;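 active = inhibition above 40% at the single screening dose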;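 also: 0% = DMSO control wells and 100% = blanks with heterologous ssDNA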
Target sequence (Q06609 whole entry, looked up): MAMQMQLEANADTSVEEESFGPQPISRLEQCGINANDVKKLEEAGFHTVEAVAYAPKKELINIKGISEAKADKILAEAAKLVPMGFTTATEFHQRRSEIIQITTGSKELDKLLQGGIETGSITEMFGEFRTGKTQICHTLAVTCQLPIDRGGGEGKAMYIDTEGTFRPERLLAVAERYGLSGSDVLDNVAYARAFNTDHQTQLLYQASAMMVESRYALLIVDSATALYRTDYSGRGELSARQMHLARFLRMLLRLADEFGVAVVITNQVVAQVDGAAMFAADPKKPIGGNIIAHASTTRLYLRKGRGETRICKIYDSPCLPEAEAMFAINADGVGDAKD
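System: human Rad51 nucleoprotein filaments preassembled on unlabelled ssDNA. Reagent: labelled 47-mer dsDNA for strand exchange. Schedule: 30-min compound preincubation and 15-min exchange, both room temperature. Measured by: FRET fluorescence dequenching, excitation 485 nm, emission 520 nm. Read-out: Fluorescence-based percent inhibition, control- and blank-normalised. Benchmarks: plate controls and plate blanks.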
Wee1 stabilizer – human Wee1 degradation inhibition, primary screen; reporter increase, % at 5 µM; HeLa Luc-Wee1K328M stability, luciferase luminescence; 100% = proteasome inhibitor MG132 effect; AID 1321; 220,000 tested, 1.2% active;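 active = activation above the mean of all tested compounds plus 3 SD, set per screening run, cut at about 8.8% in these data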;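 also: cells exposed to compound for 20 h before luminescence read; 0% = DMSO alone and 100% = MG132 at 30 µM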
Arbovirus inh – arbovirus infection inhibition; inhibition, % at 10 µM; 200,000 tested, 0.37% active; arbovirus infection cell-based antiviral screen; AID 1251; in the data active = inhibition above about 30%
Lmaj promast – inhibitors of Leishmania major promastigote growth. Leishmania major promastigotes, resazurin fluorescence viability. inhibition, % at 10 µM. 200,000 tested, 9% active;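 also: promastigotes grown with compound for 44 hours at 28 °C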
CHOP inh – CHOP inhibition in unfolded protein response | CHO-K1 CHOP-promoter luciferase, tunicamycin-induced, 15-18 h | inhibition, % at 10 µM | 220,000 tested, 3.8% active | AID 2732;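 active = compounds that reduced the stress-induced luciferase reporter signal by more than about 70% of percent inhibition, limit read from the data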;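 also: 0% = tunicamycin plus vehicle and 100% = wells without tunicamycin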
PKD1 inh – blocks activity of human protein kinase D1. 200,000 tested, 0.056% active. inhibition, % (concentration not given with the values). Q15139. PKD1 kinase fluorescence polarization assay
* hit, by the source's call; x = no result given. Sampled rows, rich in hits. Any-hit rate of the full collection: about 12%. Rule as the data show it, unless noted: active = inhibition above about 50%; inactive = the rest.

SMILES	Rad51 HR inh	Wee1 stabilizer	Arbovirus inh	Lmaj promast	CHOP inh	PKD1 inh
Nc1c2c(nc3ccccc13)CCCC2	-8.7	-2.0	3.9	35.9	-32.7	1.1
COc1ccc(/C=C2\CCc3ccccc3C2=O)cc1OC	x	-0.6	12.0	51.4*	-6.0	-4.1
CC1(c2ccc(OC(F)F)cc2)NC(=O)N(CC(=O)Nc2cccc(S(N)(=O)=O)c2)C1=O (stereo unspecified)	-50.5	0.9	x	x	9.5	x
Cc1cc(O)c(C=O)c2c1C(=O)Oc1c(CO)c(O)c3c(c1O2)C(O)OC3=O (stereo unspecified)	65.9*	-0.2	0.5	-17.3	14.0	11.5
O=C1CC(SC2=NCCS2)C(=O)N1c1cccc(Cl)c1Cl (stereo unspecified)	10.4	4.4	1.4	-4.8	-11.3	3.6
O=C(NC1CCCCCC1)c1cc(-c2ccccn2)nc2ccccc12	-3.3	-3.3	-12.9	16.4	8.4	-2.8
Cc1cc(C(=O)N/N=C/c2ccco2)n[nH]1	-1.6	0.7	-10.6	-1.8	-6.2	2.8
CCc1cccc2c(C(=O)CN3C(=O)NC(C)(c4cccc5ccccc45)C3=O)c[nH]c12 (stereo unspecified)	x	-1.8	-21.6	62.9*	6.6	5.6
COc1cccc(-n2c(SCC(N)=O)nnc2-c2ccncc2)c1	11.2	-1.8	3.8	-3.7	-3.5	0.0
CCCCCCc1cc2cc(S(=O)(=O)c3ccc(Cl)cc3)c(=O)oc2cc1O	-0.5	-1.5	-8.0	-7.0	68.9	-5.7
COc1cc(/C=C/C(=O)c2ccc(NS(=O)(=O)c3ccc(C)cc3)cc2)cc(OC)c1O	-19.2	0.7	-34.7	82.5*	-198.4	0.3
COC(=O)c1cc(Cl)c(NC(=O)C(C)C)cc1OC	20.5	-0.9	1.1	-4.8	-11.0	-2.9
CCOC(=O)N/N=C\c1ccc(-c2cc(Cl)ccc2Cl)o1	x	1.5	2.1	6.0	-18.5	-7.3
CN(CC(=O)Nc1ccc(C(N)=O)cc1)CC(=O)Nc1ccccc1Cl	-0.8	-1.4	-1.8	50.8*	38.8	-5.2
COc1ccc2[nH]c(=O)c(CN(C(=O)c3ccccn3)c3ccccc3)cc2c1	x	-2.5	8.4	99.8*	-2.7	4.9
Cc1c([C@H]2[C@@H](CC#N)C2(C)C)c2ccccc2n1C	0.5	-0.3	4.5	2.6	66.6	-0.4
O=[N+]([O-])c1nn(-c2ccc3c(c2)OCCO3)n(O)c1=Nc1ccccc1	8.5	-5.4	-14.9	97.1*	87.6*	-7.3
COc1ccc(CC2(CO)CCN(CC3=CC[C@H]4C[C@@H]3C4(C)C)CC2)cc1	-8.9	0.1	-3.7	82.5*	14.6	-2.1
CN1CCCC(CC2Oc3ccccc3Sc3ccccc32)C1 (stereo unspecified)	x	1.1	-36.0	100.1*	-3.9	-3.4
CCCn1nnnc1SCC(=O)c1ccc2c(c1)OCCO2	-3.2	3.1	-3.1	2.4	85.1*	-2.7
Cc1cccc(CS(=O)(=O)c2nnc([C@H](Cc3ccccc3)NC(=O)OC(C)(C)C)o2)c1	-12.4	-1.8	-43.1	1.0	115.3*	-2.9
NC(=NCc1ccc(Cl)c(Cl)c1)NC(=O)c1nc(Cl)c(N)nc1N	x	x	x	x	-18.5	x
CC(NC(=O)CCc1ccc(S(=O)(=O)NC2CCCCC2)cc1)c1ccccc1 (stereo unspecified)	6.0	-1.6	-10.2	95.6*	5.0	2.3
COC(=O)Nc1ccc(S(=O)(=O)Nc2cccc3ccccc23)cc1	-28.2	0.3	6.8	7.1	66.6	-2.5
Cc1ccc(NC(=O)c2cc(-c3ccccc3)nn2-c2ccccc2)c(Br)c1	-0.7	0.5	13.2	68.8*	11.2	-14.6
SMILES	Rad51 HR inh	Wee1 stabilizer	Arbovirus inh	Lmaj promast	CHOP inh	PKD1 inh
Cc1sc(NC(=O)c2ccco2)c(C(c2cccnc2)N2CCCC2)c1C (stereo unspecified)	1.7	2.7	-2.6	99.0*	28.1	1.1
O=c1c2ccccc2nc(/C=C/c2ccc(O)cc2)n1CCc1ccccc1	2.8	-2.6	-11.2	35.7	74.3*	-1.0
CCCOC(=O)c1cc(-c2ccc(/C=C3/C(=O)N(C)C(=O)C(C#N)=C3C)o2)ccc1Cl	x	1.4	x	3.7	x	-1.3
O=C(Oc1cccc(/C=N/Nc2nc(Nc3ccccc3)nc(N3CCOCC3)n2)c1)c1ccco1	14.3	3.1	-8.8	64.5*	37.8	-17.2
O=C(Cc1ccc(-n2c(=O)c3ccccc3n(Cc3ccccc3Cl)c2=O)cc1)NCC1CCCO1 (stereo unspecified)	-1.7	-0.5	-1.1	100.1*	11.3	-0.9
Cc1cc(C)c(S(=O)(=O)NNC(=O)C2CCN(Cc3ccccc3)CC2)c(C)c1	-6.1	0.5	8.0	91.1*	30.1	-4.8
O=C1C2CC=CCC2C(=O)N1Nc1ccccc1 (stereo unspecified)	21.5	-2.5	-28.1	-7.7	-1.8	3.7
CC(=O)NS(=O)(=O)c1ccc(NC(=S)NC(=O)Cc2ccccc2)cc1	8.8	1.7	8.8	-4.7	17.1	-1.5
O=C(COc1ccccc1C(=O)NCc1ccccn1)Nc1ccc(Br)cc1	5.3	2.7	18.1	-6.8	-15.2	-6.8
CCc1noc(C)c1C(=O)Nc1nc(-c2ccc(Cl)cc2Cl)cs1	9.5	-0.3	-11.9	46.2	72.9*	-1.6
COc1ccc(S(=O)(=O)Nc2cccc(S(=O)(=O)N3CCCCCC3)c2)cc1	-6.5	-2.2	13.7	-2.5	-14.8	3.3
Cc1nn(C2CCS(=O)(=O)C2)c(Cl)c1/C=C/C(=O)OCC(=O)Nc1ccccc1OC(F)F (stereo unspecified)	6.7	1.9	1.1	50.9*	-7.4	0.7
COc1ccc(-c2cc(C(=O)NNC(=S)NC(=O)c3c(-c4ccccc4)noc3C)[nH]n2)cc1	-34.9	0.3	-23.3	63.2*	33.7	-1.9
Cc1ccc(-n2c(-c3ccccc3)c[n+]3c2CCc2ccccc2-3)c(C)c1	16.1	-2.0	-6.6	100.5*	32.1	4.7
c1ccc(CCCCNCC2COc3ccccc3O2)cc1 (stereo unspecified)	13.2	-1.2	1.8	86.8*	-5.2	2.8
O=C(O)CCC(=O)Nc1ccc(Sc2ccc([N+](=O)[O-])cc2)cc1	3.0	-3.0	15.3	50.5*	14.5	-5.4
O=C1N/C(=N\N=C\c2ccc3ncccc3c2)SC1Cc1ccc(SC(F)F)cc1 (stereo unspecified)	3.2	7.3	-0.2	1.0	69.3	-2.0
COc1ccc(Cn2c(=S)[nH]c3cc(OC)c(OC)cc3c2=O)cc1	-8.3	-2.0	-5.8	3.2	83.3*	-5.3
CC1(C)C2CCC1(C)C(OC(=O)c1ccccc1C(=O)O)C2 (stereo unspecified)	x	-3.3	x	x	5.3	x
COc1ccc(NC(=O)Cc2coc3cc(C)ccc23)cn1	2.3	0.6	1.8	-3.2	5.3	-3.2
N#Cc1c(-c2ccccc2)nc(SCC(=O)N(c2ccccc2)c2ccccc2)[nH]c1=O	-6.8	-1.1	33.1*	-0.9	-16.6	-8.1
CC(C)OC(=O)c1cc2c(ccn2C)n1CC(=O)N(Cc1ccccc1)c1ccc(F)cc1	-4.8	-2.2	-21.7	99.0*	70.5*	1.0
Cc1cccc(NC(=O)c2cc3cc([N+](=O)[O-])ccc3s2)n1	0.3	0.0	-3.4	4.0	7.1	-8.3
Cc1cccc(-n2cnc3c(c2=O)c2nc4ccccc4nc2n3Cc2ccco2)c1	1.3	x	x	x	x	x

Screens deposited in PubChem by several laboratories.
